The results in this text go back to ChEMBL document CHEMBL3259650, “Synthesis of symmetrically substituted 3,3-dibenzyl-4-hydroxy-3,4-dihydro-1H-quinolin-2-ones, as novel quinoline derivatives with antibacterial activity” (Eur J Med Chem, 2014).

Assay [1] concerns Enterococcus sp. The assay can be described thus: Antibacterial activity against Enterococcus sp. ATCC 6589. In kind it is functional.
The test system of assay [2] is Staphylococcus aureus. The assay can be described thus: Antibacterial activity against Staphylococcus aureus ATCC 6538p. In kind it is functional. In outline:
(§1)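 MIC determined by broth microdilution in casein soy broth (pH 7.3) at an inoculum of 10^5 CFU/mL, incubated 24 h at 37 C. Levofloxacin was the comparator and controls were run alongside. Samples were tested in quadruplicate.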

Assay [3] concerns Burkholderia cepacia. The assay can be described thus: Antibacterial activity against Burkholderia cepacia ATCC 17759 assessed as growth inhibition after 24 hrs by micro dilution method. In kind it is functional. As to conditions: ATCC 17759, 24 h. The essentials:
as §1

Assay [4] relates to Salmonella typhimurium. The assay is described as follows: Antibacterial activity against Salmonella typhimurium ATCC 14028. The assay is classed as functional, Salmonella enterica subsp. enterica serovar Typhimurium. In outline:
as §1

Assay [5] has as its system Morganella morganii. The assay is described as follows: Antibacterial activity against Morganella morganii ATCC 8019. In kind it is functional.
The test system of assay [6] is Staphylococcus aureus. The assay is described as follows: Antibacterial activity against Staphylococcus aureus ATCC 6538p assessed as growth inhibition after 24 hrs by micro dilution method. In kind it is functional. The essentials: as §1
Assay [7] deals with Escherichia coli. The assay is described as follows: Antibacterial activity against Escherichia coli ATCC 25922. In kind it is functional.
The subject of the next assay is Bacillus spizizenii. The assay can be described thus: Antibacterial activity against Bacillus subtilis ATCC 6633 assessed as growth inhibition after 24 hrs by micro dilution method. The following applies: ATCC 6633, 24 h. In kind it is functional. In outline:
as §1

Assay [8] relates to Shigella sonnei. The assay can be described thus: Antibacterial activity against Shigella sonnei ATCC 15305. In kind it is functional.
The test system of assay [9] is Enterococcus sp. The assay is described as follows: Antibacterial activity against Enterococcus sp. ATCC 6589 assessed as growth inhibition by measuring turbidity of medium at 6.25 to 100 ug/mL measured over 10 hrs by microplate reader analysis. The assay is classed as functional, organism-based. The essentials:
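Overnight casein soy broth cultures (37 C) were centrifuged, resuspended in fresh medium and adjusted to about 5 10^7 cells/mL (OD620 0.2). Cells were grown in microplate wells to mid-log phase, then twofold serial dilutions of the test agents in fresh medium were added. OD620 was read every 15 min at 23 C for 10 h, with 30 s shaking between reads. Runs were in quadruplicate.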

The test system of assay [10] is Escherichia coli. The assay can be described thus: Antibacterial activity against Escherichia coli ATCC 25922 assessed as growth inhibition after 24 hrs by micro dilution method. The assay is classed as functional. As to conditions: ATCC 25922, 24 h. The essentials: as §1
In the next assay the test system is Klebsiella aerogenes. The assay is described as follows: Antibacterial activity against Enterobacter aerogenes ATCC 13048 assessed as growth inhibition after 24 hrs by micro dilution method. As to conditions: ATCC 13048, 24 h. The assay is classed as functional. The essentials: as §1
In assay [11] the test system is Morganella morganii. The assay can be described thus: Antibacterial activity against Morganella morganii ATCC 8019 assessed as growth inhibition after 24 hrs by micro dilution method. As to conditions: ATCC 8019, 24 h. In kind it is functional. The essentials:
as §1

In assay [12] the test system is Burkholderia cepacia. The assay can be described thus: Antibacterial activity against Burkholderia cepacia ATCC 17759. The assay is classed as functional.
For a further assay, the system named is Pseudomonas aeruginosa. The assay is described as follows: Antibacterial activity against Pseudomonas aeruginosa ATCC […] assessed as growth inhibition after 24 hrs by micro dilution method. In kind it is functional. In outline:
as §1

For assay [13], the system named is Shigella sonnei. The assay can be described thus: Antibacterial activity against Shigella sonnei ATCC 15305 assessed as growth inhibition after 24 hrs by micro dilution method. In kind it is functional. As to conditions: ATCC 15305, 24 h. In outline:
as §1

Assay [14] relates to Enterococcus sp. The assay is described as follows: Antibacterial activity against Enterococcus sp. ATCC 6589 assessed as growth inhibition after 24 hrs by micro dilution method. The assay is classed as functional. As to conditions: ATCC 6589, 24 h. In outline:
as §1

Assay [15] has as its system Salmonella typhimurium. The assay is described as follows: Antibacterial activity against Salmonella typhimurium ATCC 14028 assessed as growth inhibition after 24 hrs by micro dilution method. The assay is classed as functional, Salmonella enterica subsp. enterica serovar Typhimurium. As to conditions: Salmonella enterica, ATCC 14028, 24 h. In outline: as §1

Calls of active or inactive are those of the source. The calls are words filed in the database; no cut-off is given here.

As to `C[C@H]1COc2c(N3CCN(C)CC3)c(F)cc3c(=O)c(C(=O)O)cn1c23.C[C@H]1COc2c(N3CCN(C)CC3)c(F)cc3c(=O)c(C(=O)O)cn1c23.O` [LEVOFLOXACIN], the MLC worked out at 0.78 µg/mL in the assay on Enterococcus sp. [1]; 3.12 µg/mL in the assay on Staphylococcus aureus [2]; 0.78 µg/mL with Salmonella typhimurium [4]; 0.78 µg/mL with Morganella morganii [5]; 3.12 µg/mL in the assay on Escherichia coli [7]; 3.12 µg/mL in the assay on Shigella sonnei [8]. The compound also returned an MLC in the assay on Burkholderia cepacia [12] of 0.78 µg/mL. The MIC amounted to 0.78 µg/mL with Burkholderia cepacia [3]; 3.12 µg/mL with Staphylococcus aureus [6]; 3.12 µg/mL in the assay with Bacillus spizizenii; 3.12 µg/mL in the assay on Escherichia coli [10]; 0.78 µg/mL in the assay on Klebsiella aerogenes; 0.78 µg/mL in the assay with Morganella morganii [11]. Also, the MIC in the assay with Pseudomonas aeruginosa came out at 3.12 µg/mL; in the assay on Shigella sonnei [13], 3.12 µg/mL; in the assay with Enterococcus sp. [14], 0.78 µg/mL; with Salmonella typhimurium [15], 0.78 µg/mL. The “growth inhibition (GI)” value in the assay on Enterococcus sp. [9] was “Active”.
